Measured values taken from PubChem BioAssay AID651783 (The Scripps Research Institute Molecular Screening Center, 2012).
The campaign covered roughly 2,400 compounds. About 2,000 (83%) were called active.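 The calls were made as follows: active = activation above a cutoff set at the run's mean compound activation plus 3 SD (cut at about 39% in these data); inactive = the rest.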 So high a share suggests a set chosen from earlier hits. Only a sample is shown.

Target: Trace amine-associated receptor 1 (Homo sapiens) (UniProt Q96RJ0)
Assay: human TAAR1 agonists, retest of hits, confirmation, Fluo-8 calcium fluorescence, CHO RD-HGA16 cells (AID 651783);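 also: promiscuous G-alpha-16 overexpression reroutes TAAR1 signalling from cAMP to calcium; peak fluorescence divided by basal pre-compound fluorescence per well; 0% = DMSO wells and 100% = phenethylamine at EC100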
Details: CHO RD-HGA16 TAAR1, Fluo-8 calcium fluorescence; at 3 µM; active compounds read high
In short: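 Controls: DMSO (low) and PEA EC100 (high); system: RD-HGA16 CHO cells co-expressing hTAAR1 and promiscuous Gα16; times: Fluo-8 dye loading 75 min 37 °C, then 30 min room temperature; detection: kinetic Fluo-8 calcium fluorescence over 140 s after basal; evaluation: % activation from max-to-basal fluorescence ratio, DMSO-to-PEA scaled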

Chain of Trace amine-associated receptor 1 (Homo sapiens) (Q96RJ0 whole entry, looked up): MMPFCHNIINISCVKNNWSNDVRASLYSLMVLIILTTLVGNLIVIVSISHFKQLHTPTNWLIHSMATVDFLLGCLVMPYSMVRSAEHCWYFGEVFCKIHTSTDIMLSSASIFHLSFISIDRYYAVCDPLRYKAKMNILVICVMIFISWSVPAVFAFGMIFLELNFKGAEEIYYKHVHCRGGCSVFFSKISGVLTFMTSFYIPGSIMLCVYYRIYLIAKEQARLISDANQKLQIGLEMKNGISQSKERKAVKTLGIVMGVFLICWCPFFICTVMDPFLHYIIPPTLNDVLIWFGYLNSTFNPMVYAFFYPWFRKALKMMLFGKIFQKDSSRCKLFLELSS

Structure (SMILES)	activation
CCCCC(=O)N/N=C/c1c(O)n(CC)c(=S)n(CC)c1=O	106% (active)
COc1ccc(Br)cc1CNCCc1cccc(Cl)c1	71% (active)
O=C1NC(=O)N(Cc2ccco2)C(=O)/C1=C\c1ccc(-c2ccc(F)cc2)o1	52.5% (active)
CCC(=NCCc1ccccc1)c1c(O)n(C2CCCCC2)c(=O)[nH]c1=O	76.4% (active)
NCC(O)c1ccc(O)cc1 (centres undefined)	88.3% (active)
Clc1ccc2nc3c(c(-c4ccccc4)c2c1)CNCC3	71% (active)
c1ccc(CCNC2CCCCCC2)cc1	91.8% (active)
Cc1cccc(N2C(=O)NC(=O)/C(=C\c3cnn(-c4ccccc4)c3)C2=O)c1	46.7% (active)
CC(Cc1ccccc1)NC=O (centres undefined)	82.1% (active)
